# Laboratory results taken from ChEMBL document CHEMBL1130078, “Discovery of an orally active series of isoxazoline glycoprotein IIb/IIIa antagonists” (J Med Chem, 1997).
# How the values were obtained:
# [1] = system: Canis familiaris; experiment: Inhibition of platelet aggregation for 12 hr after oral dose of 0.3-0.4 mg/kg to dog; assay type: functional, Canis lupus familiaris
# Outline: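 Dogs dosed orally at 0.1–0.4 mg/kg; ex vivo ADP (100 μM)-induced platelet aggregation followed over time up to 12 h, n = 4.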
# [2] = system: Rhesus monkey; experiment: Inhibition of ex vivo aggregation over 12 hr after oral dose of 0.3 mg/kg to rhesus monkey; assay type: functional, Cercopithecidae; settings: Macaca mulatta
# Outline: (§1)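 Rhesus monkeys of either sex, 8–15 years, 6–10 kg, at least two animals/sex per dose, n = 8. Oral gavage by feeding tube of a solution in 0.9% saline (0.5 mL/kg), then water flush. Blood was drawn at various time points from the femoral or saphenous vein into citrate for ex vivo ADP (100 μM)-induced aggregation.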
# [3] = system: Rhesus monkey; experiment: Inhibition of ex vivo aggregation in 2 hr after oral dose of 0.3 mg/kg to rhesus monkey; assay type: functional, Cercopithecidae; settings: Macaca mulatta; outline: as §1
# [4] = system: Canis familiaris; experiment: Inhibition of ex vivo platelet aggregation after intravenous administration of bolus dose of 0.025 mg/kg to dog; assay type: functional; settings: Canis lupus familiaris
# Outline: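 Dogs given an iv bolus. Ex vivo ADP (100 μM)-induced platelet aggregation measured in samples taken over 5 h.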
# [5] = molecular target: T1, Integrin alpha-IIb/beta-3 (Homo sapiens, UniProt P05106+P08514)
# T1 sequence (P05106 27-788 limits assumed): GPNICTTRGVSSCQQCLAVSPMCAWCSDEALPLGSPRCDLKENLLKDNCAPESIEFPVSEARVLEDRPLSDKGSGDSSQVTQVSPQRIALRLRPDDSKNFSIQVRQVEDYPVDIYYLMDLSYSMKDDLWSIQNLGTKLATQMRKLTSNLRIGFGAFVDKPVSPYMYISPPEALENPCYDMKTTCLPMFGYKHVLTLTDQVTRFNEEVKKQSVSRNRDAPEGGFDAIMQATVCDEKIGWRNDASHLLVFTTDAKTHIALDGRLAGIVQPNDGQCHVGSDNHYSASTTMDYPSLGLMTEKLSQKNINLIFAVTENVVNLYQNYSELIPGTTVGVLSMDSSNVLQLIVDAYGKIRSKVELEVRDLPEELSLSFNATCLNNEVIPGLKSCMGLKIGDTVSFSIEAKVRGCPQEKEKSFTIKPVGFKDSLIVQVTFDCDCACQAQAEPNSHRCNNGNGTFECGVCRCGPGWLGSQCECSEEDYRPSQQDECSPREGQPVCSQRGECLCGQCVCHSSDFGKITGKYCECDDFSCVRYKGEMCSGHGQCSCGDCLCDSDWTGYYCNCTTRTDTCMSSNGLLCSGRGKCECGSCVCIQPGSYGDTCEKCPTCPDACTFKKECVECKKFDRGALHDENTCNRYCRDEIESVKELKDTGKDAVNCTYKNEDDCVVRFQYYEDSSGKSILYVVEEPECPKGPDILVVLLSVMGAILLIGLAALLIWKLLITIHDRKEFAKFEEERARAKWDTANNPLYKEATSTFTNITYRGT
# T1 sequence (P08514 32-887 limits assumed): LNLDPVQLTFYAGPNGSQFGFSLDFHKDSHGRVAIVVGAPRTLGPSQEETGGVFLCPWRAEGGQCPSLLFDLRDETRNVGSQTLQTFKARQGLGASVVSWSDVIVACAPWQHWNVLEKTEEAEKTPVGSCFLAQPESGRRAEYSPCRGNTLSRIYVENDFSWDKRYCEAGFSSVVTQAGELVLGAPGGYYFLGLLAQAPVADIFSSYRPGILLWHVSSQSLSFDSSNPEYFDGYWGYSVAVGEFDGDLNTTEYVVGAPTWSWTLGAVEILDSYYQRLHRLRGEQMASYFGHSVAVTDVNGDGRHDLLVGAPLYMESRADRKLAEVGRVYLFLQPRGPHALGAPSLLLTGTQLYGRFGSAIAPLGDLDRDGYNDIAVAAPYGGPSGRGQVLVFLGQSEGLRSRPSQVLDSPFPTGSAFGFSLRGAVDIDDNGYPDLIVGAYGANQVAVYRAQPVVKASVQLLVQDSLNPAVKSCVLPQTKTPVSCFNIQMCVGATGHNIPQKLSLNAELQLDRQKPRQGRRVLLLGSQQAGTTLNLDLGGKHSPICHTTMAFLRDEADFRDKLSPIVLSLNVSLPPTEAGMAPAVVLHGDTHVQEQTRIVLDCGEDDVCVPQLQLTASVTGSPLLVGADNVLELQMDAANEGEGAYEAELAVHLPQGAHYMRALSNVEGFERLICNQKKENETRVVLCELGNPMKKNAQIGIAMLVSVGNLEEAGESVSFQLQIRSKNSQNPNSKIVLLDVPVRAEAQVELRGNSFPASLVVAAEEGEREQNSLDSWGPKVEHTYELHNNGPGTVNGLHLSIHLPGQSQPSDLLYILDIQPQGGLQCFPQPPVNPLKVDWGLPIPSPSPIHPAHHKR
# T1 sequence (P08514 891-1039 limits assumed): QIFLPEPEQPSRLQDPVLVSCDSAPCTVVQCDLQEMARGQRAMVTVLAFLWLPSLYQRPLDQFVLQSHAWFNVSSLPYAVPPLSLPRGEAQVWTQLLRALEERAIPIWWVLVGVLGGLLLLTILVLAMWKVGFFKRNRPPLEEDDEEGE
# [6] = molecular target: T1, Integrin alpha-IIb/beta-3; remark: listed apart in the source
# [7] = molecular target: T1, Integrin alpha-IIb/beta-3; experiment: In vitro inhibition of ADP-induced platelet aggregation in human platelet rich plasma (hPRP); assay type: functional, cell-free
compound,measurement,setting,value
CCCCOC(=O)N[C@@H](CNC(=O)CC1CC(c2ccc(C(=N)N)cc2)=NO1)C(=O)OC.Cl (some centres not stated),Inhibition,[1],>60%
same,inhibition in vivo at 0.3 mg/kg,[2],60%
same,inhibition in vivo at 0.3 mg/kg,[3],90%
CCCCOC(=O)N[C@@H](CNC(=O)C[C@H]1CC(c2ccc(C(=N)N)cc2)=NO1)C(=O)O,inhibition in vivo at 0.025 mg/kg,[4],90%
same,IC50,[5],11 nM
same,IC50,[6],0.25 nM
N=C(N)c1ccc(C2=NOC(CC(=O)NCCC(=O)O)C2)cc1 (configuration not stated),IC50,[7],240 nM
